Data taken from ChEMBL document CHEMBL2057152, “Synthesis and antibacterial activity against Clostridium difficile of novel demethylvancomycin derivatives” (2012).
≈ marks a conversion by molar mass, not a printed value.

Columns and labels:
Type in all cases: functional
Clostridioides difficile [1] = test: Antibacterial activity against Clostridium difficile IQCC 23903 after 16 hrs by two-fold serial dilution method; details: IQCC 23903, 16 h
Procedure, shortened: (§1)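 CLSI agar dilution MIC. Compounds are dissolved in 50% water in DMSO as a stock, twofold serially diluted in sterile water, then diluted 10-fold into Mueller-Hinton agar. Organisms are grown in MH broth at 35 °C for 8 h and adjusted to 0.5 McFarland. They are applied to the drug-containing plates by multipoint inoculator and incubated at 35 °C for 16 h. Vancomycin and demethylvancomycin serve as controls.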

Clostridioides difficile [2] = test: Ratio of MIC for vancomycin to compound MIC for Clostridium difficile ATCC 43255 after 16 hrs by two-fold serial dilution method
Clostridioides difficile [3] = test: Ratio of MIC for demethylvancomycin to compound MIC for Clostridium difficile ATCC 700792 after 16 hrs by two-fold serial dilution method
Clostridioides difficile [4] = test: Ratio of MIC for demethylvancomycin to compound MIC for Clostridium difficile ATCC 43255 after 16 hrs by two-fold serial dilution method
Clostridioides difficile [5] = test: Antibacterial activity against Clostridium difficile ATCC 700057 after 16 hrs by two-fold serial dilution method; details: ATCC 700057, 16 h; procedure, shortened: as §1
Clostridioides difficile [6] = test: Ratio of MIC for vancomycin to compound MIC for Clostridium difficile IQCC 23903 after 16 hrs by two-fold serial dilution method
Clostridioides difficile [7] = test: Ratio of MIC for vancomycin to compound MIC for Clostridium difficile ATCC 700792 after 16 hrs by two-fold serial dilution method
Clostridioides difficile [8] = test: Antibacterial activity against Clostridium difficile ATCC 700792 after 16 hrs by two-fold serial dilution method; details: ATCC 700792, 16 h; procedure, shortened: as §1
Clostridioides difficile [9] = test: Ratio of MIC for demethylvancomycin to compound MIC for Clostridium difficile ATCC 700057 after 16 hrs by two-fold serial dilution method
Enterococcus faecalis [10] = test: Antibacterial activity against Enterococcus faecalis ATCC 700802 after 16 hrs by two-fold serial dilution method; details: ATCC 700802, 16 h; procedure, shortened: as §1
Clostridioides difficile [11] = test: Ratio of MIC for demethylvancomycin to compound MIC for Clostridium difficile IQCC 23903 after 16 hrs by two-fold serial dilution method
Clostridioides difficile [12] = test: Ratio of MIC for vancomycin to compound MIC for Clostridium difficile ATCC 700057 after 16 hrs by two-fold serial dilution method
[13] = Antibacterial activity against Clostridium difficile ATCC 43255 after 16 hrs by two-fold serial dilution method; details: Clostridioides difficile, ATCC 43255, 16 h; procedure, shortened: as §1
Enterococcus faecalis [14] = test: Ratio of MIC for demethylvancomycin to compound MIC for Enterococcus faecalis ATCC 700802 after 16 hrs by two-fold serial dilution method
Enterococcus faecalis [15] = test: Ratio of MIC for vancomycin to compound MIC for Enterococcus faecalis ATCC 700802 after 16 hrs by two-fold serial dilution method

Row | SMILES | MIC (Clostridioides difficile [1]) | Ratio (Clostridioides difficile [2]) | Ratio (Clostridioides difficile [3]) | Ratio (Clostridioides difficile [4]) | MIC (Clostridioides difficile [5]) | Ratio (Clostridioides difficile [6]) | Ratio (Clostridioides difficile [7]) | MIC (Clostridioides difficile [8]) | Ratio (Clostridioides difficile [9]) | MIC (Enterococcus faecalis [10]) | Ratio (Clostridioides difficile [11]) | Ratio (Clostridioides difficile [12]) | MIC [13] | Ratio (Enterococcus faecalis [14]) | Ratio (Enterococcus faecalis [15])
1 | CC(C)C[C@@H](N)C(=O)N[C@H]1C(=O)N[C@@H](CC(N)=O)C(=O)N[C@H]2C(=O)N[C@H]3C(=O)N[C@H](C(=O)N[C@H](C(=O)O)c4cc(O)cc(O)c4-c4cc3ccc4O)[C@H](O)c3ccc(c(Cl)c3)Oc3cc2cc(c3O[C@@H]2O[C@H](CO)[C@@H](O)[C@H](O)[C@H]2O[C@H]2C[C@](C)(NCc3ccc(Cl)cc3)[C@H](O)[C@H](C)O2)Oc2ccc(cc2Cl)[C@H]1O | 0.25 µg/mL (≈ 0.16 µM) | 2 | 2 | 2 | 0.5 µg/mL (≈ 0.321 µM) | 2 | 2 | 0.25 µg/mL (≈ 0.16 µM) | 2 | 16 µg/mL (≈ 10.3 µM) | 2 | 2 | 0.25 µg/mL (≈ 0.16 µM) | – | –
2 | CC(C)C[C@@H](N)C(=O)N[C@H]1C(=O)N[C@@H](CC(N)=O)C(=O)N[C@H]2C(=O)N[C@H]3C(=O)N[C@H](C(=O)N[C@H](C(=O)O)c4cc(O)cc(O)c4-c4cc3ccc4O)[C@H](O)c3ccc(c(Cl)c3)Oc3cc2cc(c3O[C@@H]2O[C@H](CO)[C@@H](O)[C@H](O)[C@H]2O[C@H]2C[C@](C)(NCc3ccc4ccccc4c3)[C@H](O)[C@H](C)O2)Oc2ccc(cc2Cl)[C@H]1O | 0.25 µg/mL (≈ 0.159 µM) | 2 | 2 | 2 | 0.25 µg/mL (≈ 0.159 µM) | 2 | 2 | 0.125 µg/mL (≈ 0.0793 µM) | 2 | 16 µg/mL (≈ 10.2 µM) | 2 | 2 | 0.25 µg/mL (≈ 0.159 µM) | – | –
3 | CC(C)C[C@@H](N)C(=O)N[C@H]1C(=O)N[C@@H](CC(N)=O)C(=O)N[C@H]2C(=O)N[C@H]3C(=O)N[C@H](C(=O)N[C@H](C(=O)O)c4cc(O)cc(O)c4-c4cc3ccc4O)[C@H](O)c3ccc(c(Cl)c3)Oc3cc2cc(c3O[C@@H]2O[C@H](CO)[C@@H](O)[C@H](O)[C@H]2O[C@H]2C[C@](C)(NCc3c4ccccc4cc4ccccc34)[C@H](O)[C@H](C)O2)Oc2ccc(cc2Cl)[C@H]1O | 0.25 µg/mL (≈ 0.154 µM) | 2 | 2 | 2 | 0.5 µg/mL (≈ 0.308 µM) | 2 | 2 | 0.25 µg/mL (≈ 0.154 µM) | 2 | 2 µg/mL (≈ 1.23 µM) | 2 | 2 | 0.25 µg/mL (≈ 0.154 µM) | – | –
4 | CC(C)C[C@@H](N)C(=O)N[C@H]1C(=O)N[C@@H](CC(N)=O)C(=O)N[C@H]2C(=O)N[C@H]3C(=O)N[C@H](C(=O)N[C@H](C(=O)O)c4cc(O)cc(O)c4-c4cc3ccc4O)[C@H](O)c3ccc(c(Cl)c3)Oc3cc2cc(c3O[C@@H]2O[C@H](CO)[C@@H](O)[C@H](O)[C@H]2O[C@H]2C[C@](C)(NCc3ccc(Br)cc3)[C@H](O)[C@H](C)O2)Oc2ccc(cc2Cl)[C@H]1O | 0.25 µg/mL (≈ 0.156 µM) | 2 | 2 | 2 | 0.25 µg/mL (≈ 0.156 µM) | 2 | 2 | 0.25 µg/mL (≈ 0.156 µM) | 2 | 8 µg/mL (≈ 4.99 µM) | 2 | 2 | 0.25 µg/mL (≈ 0.156 µM) | – | –
5 | CCCCCCCCCCCN[C@@]1(C)C[C@H](O[C@H]2[C@H](Oc3c4cc5cc3Oc3ccc(cc3Cl)[C@@H](O)[C@@H](NC(=O)[C@H](N)CC(C)C)C(=O)N[C@@H](CC(N)=O)C(=O)N[C@H]5C(=O)N[C@H]3C(=O)N[C@H](C(=O)N[C@H](C(=O)O)c5cc(O)cc(O)c5-c5cc3ccc5O)[C@H](O)c3ccc(c(Cl)c3)O4)O[C@H](CO)[C@@H](O)[C@@H]2O)O[C@@H](C)[C@H]1O | 0.5 µg/mL (≈ 0.315 µM) | – | – | – | 0.5 µg/mL (≈ 0.315 µM) | – | – | 0.5 µg/mL (≈ 0.315 µM) | – | 0.5 µg/mL (≈ 0.315 µM) | – | – | 0.5 µg/mL (≈ 0.315 µM) | 64 | 64
